Test results: publication PMC2984665 (Phytochemistry, 2010)

What was measured:
[1] = stability of the isolated pure compounds on storage; assay type: physicochemical; conditions: pure isolated compound; decomposition followed by discoloration and LC-MS
[2] = target: serine protease chymotrypsin (Bos taurus, UniProt P00766); assay: chymotrypsin chemiluminescent assay with and without detergent; assay type: biochemical; conditions: read-out: IC50, inhibition of chymotrypsin; without detergent
Procedure, shortened: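 Serine protease chymotrypsin, standard chemiluminescent read-out. Each test compound run in parallel without detergent and with 0.01% (v/v) Triton added, to screen for aggregation-based inhibition; IC50 derived under each condition.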

Row | Substance | stability after isolation in pure form [1] | IC50 [2] [µM]
1 | Sebestenoid B [Compound 2] | decomposed rapidly | 
2 | Sebestenoid A [Compound 1] | stable | 
3 | Sebestenoid D [Compound 4] | decomposed rapidly | 27
4 | Sebestenoid C [Compound 3] | stable | 33
